Laboratory results taken from ChEMBL document CHEMBL4028892, “Discovery of a 1-Methyl-3,4-dihydronaphthalene-Based Sphingosine-1-Phosphate (S1P) Receptor Agonist Ceralifimod (ONO-4641). A S1P1 and S1P5 Selective Agonist for the Treatment of Autoimmune Diseases” (J Med Chem, 2017).

Columns and labels:
[1] = molecular target: Sphingosine 1-phosphate receptor 3 (Homo sapiens, UniProt Q99500); assay: Agonist activity at human S1P3 receptor expressed in CHO-K1 cells assessed as increase in S1P-stimulated calcium influx preincubated for 5 mins followed by S1P stimulation measured every 3 secs by fluorescence method; format: cell-based
[2] = molecular target: T1, Sphingosine 1-phosphate receptor 1 (Homo sapiens, UniProt P21453); assay: Agonist activity at human S1P1 receptor expressed in CHO-K1 cells assessed as increase in S1P-stimulated calcium influx preincubated for 5 mins followed by S1P stimulation measured every 3 secs by fluorescence method; format: functional, cell-based
Summary of the method: (§1)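 Fura2 Ca2+ assay in CHO-K1 cells stably expressing human S1P1 or S1P3. Cells were loaded with 5 μM Fura2-AM in Ham's F12 (10% FBS, 20 mM HEPES pH 7.4, 2.5 mM probenecid) for 60 min at 37 °C, then washed. After a 30 s baseline, compound was added (0.1 nM–30 μM final, DMSO), then 100 nM S1P 5 min later. Ratio read every 3 s (ex 340/380, em 500 nm). Increase ratio (%) = B/A×100 against the DMSO-well S1P peak; EC50 taken from the concentration series; mean of ≥2 data points.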

Mus musculus [3] = assay: Decrease in peripheral lymphocyte levels in po dosed BALB/c mouse at 4 hrs by automated hematology analyzer; format: functional
Summary of the method: (§2)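 Compound given orally to 6-week-old male BALB/c mice. At 4 or 24 h, blood was taken from the abdominal aorta under ether anaesthesia and lymphocytes counted on an automated haematology analyser. Counts expressed as % of the vehicle-group mean; ED50 is the dose lowering counts to 50%. One experiment, five mice.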

Homo sapiens = species: Homo sapiens; assay: Selectivity ratio of EC50 for human S1P3 receptor to EC50 for human S1P1 receptor; summary of the method: as §1
[4] = molecular target: T1, Sphingosine 1-phosphate receptor 1; assay: Agonist activity at human S1P1 receptor expressed in CHO-K1 cells assessed as inhibition of forskolin-stimulated cAMP accumulation after 30 mins by ELISA; format: functional, cell-based
Mus musculus [5] = assay: Decrease in peripheral lymphocyte levels in po dosed BALB/c mouse at 24 hrs by automated hematology analyzer; format: functional; summary of the method: as §2
[6] = molecular target: Sphingosine 1-phosphate receptor 5 (Homo sapiens, UniProt Q9H228); assay: Agonist activity at human S1P5 receptor expressed in CHO-K1 cells assessed as inhibition of forskolin-stimulated cAMP accumulation after 30 mins by ELISA; format: functional, cell-based
[7] = molecular target: S1P3 receptor (sphingosine 1-phosphate receptor 3) (Homo sapiens, UniProt Q99500); assay: Agonist activity at human S1P3 receptor expressed in CHO-K1 cells assessed as increase in S1P-stimulated calcium influx at 30 uM preincubated for 5 mins followed by S1P stimulation measured every 3 secs by fluorescence method relative to control; format: cell-based; details: CHO-K1 cells expressing human S1P3 receptor, read-out: max activation; summary of the method: as §1
[8] = Metabolic stability in mouse liver microsomes assessed as parent compound remaining after 2 hrs by radio-HPLC method; format: ADME, microsome; details: read-out: Stability
Summary of the method: (§3)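 Tritium-labelled compound incubated for 2 h in liver microsomes of each species. Read-out was % of unchanged form remaining; mean of two experiments.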

[9] = Protein binding in human serum at 50 to 5000 ng/ml after 10 mins by ultracentrifugation method; format: ADME, cell-free; details: read-out: PB
Summary of the method: (§4)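 Serum protein binding measured at compound concentrations of 50, 500 and 5,000 ng/mL. Mean of four binding experiments.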

[10] = Protein binding in mouse serum at 50 to 5000 ng/ml after 10 mins by ultracentrifugation method; format: ADME, cell-free; details: read-out: PB; summary of the method: as §4
[11] = Metabolic stability in Sprague-Dawley rat liver microsomes assessed as parent compound remaining after 2 hrs by radio-HPLC method; format: ADME, microsome; details: read-out: Stability; summary of the method: as §3
[12] = Metabolic stability in human liver microsomes assessed as parent compound remaining after 2 hrs by radio-HPLC method; format: ADME, microsome; details: read-out: Stability; summary of the method: as §3
[13] = Metabolic stability in cynomolgus monkey liver microsomes assessed as parent compound remaining after 2 hrs by radio-HPLC method; format: ADME, Macaca fascicularis, microsome; details: read-out: Stability; summary of the method: as §3
[14] = Protein binding in Sprague-Dawley rat serum at 50 to 5000 ng/ml after 10 mins by ultracentrifugation method; format: ADME, cell-free; details: read-out: PB; summary of the method: as §4
[15] = Protein binding in cynomolgus monkey serum at 50 to 5000 ng/ml after 10 mins by ultracentrifugation method; format: ADME, cell-free, Macaca fascicularis; details: read-out: PB; summary of the method: as §4
[16] = Protein binding in Lewis rat serum at 50 to 5000 ng/ml after 10 mins by ultracentrifugation method; format: ADME, cell-free; details: read-out: PB; summary of the method: as §4

T1 sequence (P21453 whole entry): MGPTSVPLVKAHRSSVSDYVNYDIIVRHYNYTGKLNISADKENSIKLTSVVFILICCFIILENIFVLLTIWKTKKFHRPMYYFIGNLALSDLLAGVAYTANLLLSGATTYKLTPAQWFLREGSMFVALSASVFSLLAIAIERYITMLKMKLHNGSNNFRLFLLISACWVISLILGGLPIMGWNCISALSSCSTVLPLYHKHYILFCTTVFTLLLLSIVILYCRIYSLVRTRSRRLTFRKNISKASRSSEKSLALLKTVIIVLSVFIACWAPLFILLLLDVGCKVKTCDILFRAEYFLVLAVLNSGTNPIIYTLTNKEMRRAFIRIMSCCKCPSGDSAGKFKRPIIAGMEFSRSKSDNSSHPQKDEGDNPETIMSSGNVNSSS
Sequence of Sphingosine 1-phosphate receptor 3 (Q99500 whole entry): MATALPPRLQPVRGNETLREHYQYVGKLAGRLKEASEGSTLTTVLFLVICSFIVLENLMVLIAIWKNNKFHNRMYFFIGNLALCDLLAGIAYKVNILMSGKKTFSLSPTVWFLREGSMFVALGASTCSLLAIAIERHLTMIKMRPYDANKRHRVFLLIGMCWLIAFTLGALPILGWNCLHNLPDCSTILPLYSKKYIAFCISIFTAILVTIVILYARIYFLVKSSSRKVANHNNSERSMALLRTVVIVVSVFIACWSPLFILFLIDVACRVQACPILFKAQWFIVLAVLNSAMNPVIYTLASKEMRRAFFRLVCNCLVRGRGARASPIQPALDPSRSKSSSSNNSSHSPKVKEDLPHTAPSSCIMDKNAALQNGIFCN
Sequence of Sphingosine 1-phosphate receptor 5 (Q9H228 whole entry): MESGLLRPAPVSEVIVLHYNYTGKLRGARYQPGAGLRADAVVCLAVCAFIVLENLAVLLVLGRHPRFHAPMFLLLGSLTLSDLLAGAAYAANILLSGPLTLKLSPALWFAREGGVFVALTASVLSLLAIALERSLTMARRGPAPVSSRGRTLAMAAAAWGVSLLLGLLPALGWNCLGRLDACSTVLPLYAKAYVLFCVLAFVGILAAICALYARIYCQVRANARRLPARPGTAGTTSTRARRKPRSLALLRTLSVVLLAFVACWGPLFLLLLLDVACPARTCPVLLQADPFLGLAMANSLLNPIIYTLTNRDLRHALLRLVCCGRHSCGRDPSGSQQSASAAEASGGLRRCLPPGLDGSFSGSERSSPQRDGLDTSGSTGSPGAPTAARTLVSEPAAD
Sequence of S1P3 receptor (sphingosine 1-phosphate receptor 3) (Q99500 whole entry): as the sequence (Q99500 whole entry) above

| Compound | EC50 [1] [nM] | EC50 [2] [nM] | ED50 (Mus musculus [3]) [mg/kg] | Ratio EC50 (Homo sapiens) | other results |
| --- | --- | --- | --- | --- | --- |
| CC1=C(CN2CC(C(=O)O)C2)CCc2cc(OCC3Cc4ccccc4C3)ccc21 | > 30000 | 7.9 | > 1 | > 3800 | – |
| CCCc1ccc(COc2cc3c(cc2C)C(C)=C(CN2CC(C(=O)O)C2)CC3)c(OC)c1 | > 30000 | 540 | – | > 56 | – |
| COc1cc(C)ccc1COc1ccc2c(c1)CCC(CN1CC(C(=O)O)C1)=C2C | > 30000 | 1.4 | > 0.1 | > 21000 | – |
| CC1=C(CN2CC(C(=O)O)C2)CCc2cc(OCC3CCc4ccccc4C3)ccc21 (configuration not stated) | > 30000 | 19 | – | > 1600 | – |
| CCCc1ccc(COc2ccc3c(c2C)CCC(CN2CC(C(=O)O)C2)=C3C)c(OC)n1 | > 30000 | 1.2 | 0.017 | > 25000 | EC50 [4]: 0.19 nM; ED50 (Mus musculus [5]): 0.048 mg/kg; EC50 [6]: 0.92 nM |
| COc1cc(CC(C)C)ccc1COc1ccc2c(c1)CCC(CN1CC(C(=O)O)C1)=C2C | 9300 | 1 | 0.0092 | 9300 | ED50 (Mus musculus [5]): 0.04 mg/kg |
| CC1=C(CN2CC(C(=O)O)C2)CCc2cc(OCc3ccc(CC(C)C)cc3Cl)ccc21 | > 30000 | 4.5 | 0.19 | > 6700 | – |
| COc1cc(COc2ccc3c(c2)CCC(CN2CC(C(=O)O)C2)=C3C)ccc1CC(C)C | 4000 | 3 | 0.034 | 1300 | – |
| CC1=C(CN2CC(C(=O)O)C2)CCc2cc(OCc3ccc(CC(C)C)cc3)ccc21 | > 30000 | 5 | 0.39 | > 6000 | Emax at 3 s, 30 µM [7]: < 50% |
| CCCc1ccc(COc2ccc3c(c2C)CCC(CN2CC(C(=O)O)C2)=C3C)c(OC)c1 | > 30000 | 1.2 | 0.032 | > 25000 | EC50 [4]: 0.072 nM; ED50 (Mus musculus [5]): 0.072 mg/kg; EC50 [6]: 0.98 nM |
| CCCc1ccc(COc2ccc3c(c2)CCC(CN2CC(C(=O)O)C2)=C3C)c(OC)n1 | 6800 | 0.58 | 0.011 | 12000 | – |
| CC1=C(CN2CC(C(=O)O)C2)CCc2cc(OCCCc3ccccc3)ccc21 | – | – | 0.4 | 1700 | – |
| CC1=C(CN2CC(C(=O)O)C2)CCc2cc(OCc3ccc(CC(C)C)cc3F)ccc21 | > 30000 | 2.6 | 0.073 | > 12000 | – |
| CCCc1cc(OC)c(COc2ccc3c(c2)CCC(CN2CC(C(=O)O)C2)=C3C)cn1 | > 30000 | 57 | > 0.1 | > 530 | – |
| [3H]C(C1=C(C)c2ccc(OCc3ccc(CCC)cc3OC)cc2CC1)N1CC(C(=O)O)C1 (configuration not stated) | – | – | – | – | remaining at 2 h [8]: 93.3%; fraction unbound at 10 min [9]: 0.029 to 0.032; fraction unbound at 10 min [10]: 0.029 to 0.038; remaining at 2 h [11]: 92.6%; remaining at 2 h [12]: 95.2%; remaining at 2 h [13]: 94.1%; fraction unbound at 10 min [14]: 0.018 to 0.023; fraction unbound at 10 min [15]: 0.027 to 0.029; fraction unbound at 10 min [16]: 0.023 to 0.028 |
| CC1=C(CN2CC(C(=O)O)C2)CCc2cc(OCc3ccc4ccccc4c3)ccc21 | > 10000 | 54 | – | > 190 | – |
| CCc1ccc(COc2ccc3c(c2)CCC(CN2CC(C(=O)O)C2)=C3C)c(OC)c1 | > 30000 | 0.58 | 0.026 | > 52000 | ED50 (Mus musculus [5]): 0.3 mg/kg |
| CC1=C(CN2CC(C(=O)O)C2)CCc2cc(OCCC3CCCc4ccccc43)ccc21 (configuration not stated) | > 30000 | 97 | – | > 310 | – |
| CC1=C(CN2CC(C(=O)O)C2)CCc2cc(OCCC3CCc4ccccc43)ccc21 (configuration not stated) | 5500 | 1.7 | > 1 | > 3200 | – |
| CC1=C(CN2CC(C(=O)O)C2)CCc2cc(OCc3ccc(CC(C)C)cc3C)ccc21 | > 30000 | 13 | 0.23 | > 2300 | – |
| COc1cc(CC(C)(C)O)ccc1COc1ccc2c(c1)CCC(CN1CC(C(=O)O)C1)=C2C | > 30000 | 6.6 | 0.16 | > 4500 | – |
| CCCCc1ccc(COc2ccc3c(c2)CCC(CN2CC(C(=O)O)C2)=C3C)c(OC)c1 | > 30000 | 3.5 | 0.09 | > 8600 | ED50 (Mus musculus [5]): 0.18 mg/kg |
